In ChEMBL document CHEMBL4014332, “Multitargeted Imidazoles: Potential Therapeutic Leads for Alzheimer's and Other Neurodegenerative Diseases” (J Med Chem, 2017):
pIC50: −log10 of the molar value.

Legend:
Cyclooxygenase = biological target: T1, Cyclooxygenase (Rattus norvegicus, UniProt P35355+Q63921); test: Inhibition of COX-mediated PGD2/PGE2 production in arachidonic acid-stimulated RBL1 cells preincubated for 2 hrs followed by A23187 induction for 15 mins by LC/MS/MS analysis
T1 sequence (P35355 whole entry): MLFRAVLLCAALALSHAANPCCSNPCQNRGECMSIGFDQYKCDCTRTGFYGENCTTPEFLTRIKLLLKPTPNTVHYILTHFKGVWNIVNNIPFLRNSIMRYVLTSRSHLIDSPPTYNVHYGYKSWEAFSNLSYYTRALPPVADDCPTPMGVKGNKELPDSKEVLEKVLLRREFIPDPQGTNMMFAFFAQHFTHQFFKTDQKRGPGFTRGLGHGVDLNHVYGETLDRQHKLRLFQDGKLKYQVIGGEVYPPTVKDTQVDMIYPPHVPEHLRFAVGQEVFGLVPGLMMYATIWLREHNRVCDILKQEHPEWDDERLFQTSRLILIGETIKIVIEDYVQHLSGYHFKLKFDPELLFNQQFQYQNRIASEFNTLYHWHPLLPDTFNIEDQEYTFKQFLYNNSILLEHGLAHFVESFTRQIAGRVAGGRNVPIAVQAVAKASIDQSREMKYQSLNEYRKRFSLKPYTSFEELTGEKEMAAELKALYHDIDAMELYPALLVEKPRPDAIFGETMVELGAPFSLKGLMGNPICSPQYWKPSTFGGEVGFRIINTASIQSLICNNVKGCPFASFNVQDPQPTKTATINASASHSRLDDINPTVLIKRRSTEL
T1 sequence (Q63921 whole entry): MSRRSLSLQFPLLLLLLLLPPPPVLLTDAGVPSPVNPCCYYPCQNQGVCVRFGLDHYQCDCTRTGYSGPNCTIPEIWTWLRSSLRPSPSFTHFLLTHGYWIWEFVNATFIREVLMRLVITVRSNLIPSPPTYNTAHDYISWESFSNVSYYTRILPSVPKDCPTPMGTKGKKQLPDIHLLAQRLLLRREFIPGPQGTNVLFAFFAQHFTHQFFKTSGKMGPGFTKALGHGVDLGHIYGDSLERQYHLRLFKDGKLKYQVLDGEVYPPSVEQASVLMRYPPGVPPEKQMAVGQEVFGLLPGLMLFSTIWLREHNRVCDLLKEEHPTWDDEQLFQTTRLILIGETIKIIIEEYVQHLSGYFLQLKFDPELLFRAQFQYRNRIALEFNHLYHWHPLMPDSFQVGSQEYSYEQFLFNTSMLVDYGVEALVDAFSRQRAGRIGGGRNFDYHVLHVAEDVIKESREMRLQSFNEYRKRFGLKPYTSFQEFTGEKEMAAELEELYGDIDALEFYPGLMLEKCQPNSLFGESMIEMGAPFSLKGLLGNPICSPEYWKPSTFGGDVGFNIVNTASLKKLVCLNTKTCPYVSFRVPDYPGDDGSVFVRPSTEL
Procedure, shortened: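 RBL-1 cells in RPMI/10% FBS, 9 × 10⁵ cells/well, held 2 h, then exposed to compound for 2 h at multiple concentrations in triplicate. Stimulation was 12 μM A23187 for 15 min. Eicosanoids were extracted with MeOH/0.01% BHT, and PGD₂ plus PGE₂ measured by UPLC-MS/MS (negative ion, 351 > 315).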

[1] = Change in total alpha-tubulin levels in human QBI293 cells at 1 uM after 4 hrs by ELISA relative to control; details: qbi293, 4 h
[2] = Ratio of drug level in brain to plasma in mouse at 5 mg/kg, ip administered as single dose; format: ADME, organism-based; details: read-out: BPR
Procedure, shortened: (§1)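 Groups of three CD-1 or B6SJL mice, 2–5 months old, sexes not mixed, received a single 5 mg/kg i.p. dose in DMSO. Compound was quantified in plasma and brain homogenate at a single time point, and the brain/plasma ratio was derived from these. Values are mean ± SD.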

Rattus norvegicus [3] = species on record: Rattus norvegicus; test: Inhibition of 5-LOX-mediated LTB4 production in arachidonic acid-stimulated RBL1 cells at 10 uM preincubated for 2 hrs followed by A23187 induction for 15 mins by LC/MS/MS analysis relative to control
Procedure, shortened: (§2)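 RBL-1 cells grown in RPMI/10% FBS, plated 9 × 10⁵ cells/well, held 2 h at 37 °C, then given compound for 2 h (screen at 10 μM, then concentration–response in triplicate). Stimulation was 12 μM A23187 for 15 min. Supernatants were extracted with MeOH/0.01% BHT and LTB₄ quantified by UPLC-MS/MS in negative ion mode.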

[4] = Inhibition of 5-LOX-mediated LTB4 production in arachidonic acid-stimulated RBL1 cells preincubated for 2 hrs followed by A23187 induction for 15 mins by LC/MS/MS analysis; details: Rattus norvegicus, RBL-1; procedure, shortened: as §2
[5] = Drug uptake in mouse brain at 5 mg/kg, ip administered as single dose after 1 hr by LC-MS/MS method; format: ADME, organism-based; details: read-out: Drug uptake; procedure, shortened: as §1
[6] = Plasma concentration in mouse at 5 mg/kg, ip administered as single dose after 1 hr by LC-MS/MS method; format: ADME, organism-based; procedure, shortened: as §1
[7] = biological target: Cyclooxygenase (Rattus norvegicus) (UniProt P35355+Q63921); details: at 10 nM
Rattus norvegicus [8] = species on record: Rattus norvegicus; details: at 10 nM

Compound | IC50 (Cyclooxygenase) [µM] | Kp [2] | inhibition (Rattus norvegicus [3]) [%] | pIC50 [4] | concentration at 1 h [5] [nM] | concentration at 1 h [6] [nM] | inhibition [7] [%] | inhibition (Rattus norvegicus [8]) [%] | Activity [1]
Fc1cc(-n2cnc(Cl)c2-c2c(F)ccc(F)c2F)ccc1Cl | 4.6 | 3 | 66 | 5.22 | 700 | 240 |  |  | Non-Toxic
Fc1ccc(Br)c(F)c1-c1c(Cl)ncn1-c1ccc(Cl)cc1 | 6.5 | 0.9 | 78 | 5.11 | 240 | 260 |  |  | Non-Toxic
Fc1ccc(Cl)c(F)c1-c1c(Cl)ncn1-c1ccc(Cl)cc1 | 2.2 | 2.1 | 63 | 5.02 | 400 | 190 |  |  | Non-Toxic
Fc1ccc(F)c(-c2c(Cl)ncn2-c2ccc(Cl)cc2)c1F | 2.9 | 2.8 | 69 | 5.62 | 700 | 300 |  |  | Non-Toxic

Second part, led by results:

IC50 (Cyclooxygenase) [µM] | Kp [2] | inhibition (Rattus norvegicus [3]) [%] | pIC50 [4] | concentration at 1 h [5] [nM] | concentration at 1 h [6] [nM] | inhibition [7] [%] | inhibition (Rattus norvegicus [8]) [%] | Compound | Activity [1]
15 | 1.9 | 92 | 4.97 | 900 | 480 |  |  | Fc1cccc(F)c1-c1cnc(Cl)n1-c1ccc(Cl)cc1 | Non-Toxic
 |  |  |  |  |  | < 10 | 70 | CC(C)c1ccc2c(c1)c(SC(C)(C)C)c(CC(C)(C)C(=O)O)n2Cc1ccc(Cl)cc1 | 
